In PubChem BioAssay:
Calls of active or inactive are those of the source.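 Rule for the calls, unless noted: active = viability at or under a set limit in both replicates, limit being median viability minus 3 SD (cut at about 48% in these data, passing the limit was not always enough); inconclusive = at or under the limit in just one replicate; inactive = at or above the limit in both replicates.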

Tests used:
[1] = reducers of endogenous Her2 protein level, primary screen, SKBR3 breast tumor cells, AlphaScreen, ATP viability (AID 461;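 active = Her2 level under about 52% in both replicate screens, with viability over 70% of control, limit read from the data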;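 for Her2 level: lower value means less Her2 protein in the cells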;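 for viability: percent of carrier control wells set as 100% viability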); settings: 18-24 h, measured here: SKBR3 viability, ATP luminescence, at 10 µM
[2] = target: Receptor tyrosine-protein kinase erbB-2 (Homo sapiens) (UniProt P04626); experiment: as above; settings: 18-24 h, at 10 µM, stronger effect = lower value
[3] = SK-BR-3 cell growth inhibitors, pilot screen, 24 h, human (AID 572;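 active = viability at or below 10% of carrier control in both of two separate runs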;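 note: compound exposure lasted between 18 and 24 h rather than exactly 24 h; 100% = carrier-treated control wells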); settings: SK-BR-3 viability, CellTiter-Glo luminescence, at 10 µM, stronger effect = lower value
[4] = HUVEC growth inhibition – cell-based, human, primary screen (AID 575;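 active = viability at or below 30% in both replicate assays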;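 note: 100% = median of untreated cell wells with 0.1% DMSO on each plate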); settings: HUVEC proliferation, CellTiter-Glo luminescence, 72 h; at 10 µM; stronger effect = lower value
In short: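 system = HUVEC primary cells | amount = 1250 cells/well | buffer or medium = supplemented EBM, 2% fetal bovine serum | dosing = single-point 10 µM, DMSO 0.1% final | times = 72 h compound incubation | detection = CTG luminescence | read-out = % viability relative to median vehicle-well signal on each plate | control set = vehicle and MePR control wells | format = collagen-coated 384-well format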

[5] = growth inhibitors of H69AR lung tumor, primary screen, human, duplicate replicates (AID 580); settings: H69AR lung tumor cells viability, ATP luminescence, 72 h; at 10 µM; stronger effect = lower value;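 note: 100% = mean luminescence of untreated wells and 0% = no signal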
[6] = reversal of MRP1-mediated doxorubicin resistance, pilot screen, H69AR cells, doxorubicin co-treatment (AID 601;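 active = viability loss from added drug above about 55%, and viability with drug at most 40%, in both replicates, limit read from the data, passing the limit was not always enough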); settings: CellTiter-Glo, 72 h, at 10 µM; for differential viability (reversal): stronger effect = higher value
[7] = 384-well plate pilot, post-Golgi transport modulator project, inhibition of yeast transport mutant growth (AID 636; in the data active = inhibition above about 31%); settings: absorbance 615 nm, about 18 h, stronger effect = higher value
[8] = growth suppression of yeast trafficking mutant, preliminary HTS, modulators of trafficking downstream of Golgi apparatus project, 1536-format plate, OD 615 nm (AID 637; in the data active = inhibition above about 30%); settings: yeast transport mutant growth, absorbance 615 nm, 18 h; stronger effect = higher value
[9] = H69AR cells + 2 uM doxorubicin, measured here: viability with 2 uM doxorubicin, stronger effect = lower value
[10] = H69AR cells, compound alone cytotoxicity

Sequence of Receptor tyrosine-protein kinase erbB-2 (Homo sapiens) (P04626 whole entry, looked up): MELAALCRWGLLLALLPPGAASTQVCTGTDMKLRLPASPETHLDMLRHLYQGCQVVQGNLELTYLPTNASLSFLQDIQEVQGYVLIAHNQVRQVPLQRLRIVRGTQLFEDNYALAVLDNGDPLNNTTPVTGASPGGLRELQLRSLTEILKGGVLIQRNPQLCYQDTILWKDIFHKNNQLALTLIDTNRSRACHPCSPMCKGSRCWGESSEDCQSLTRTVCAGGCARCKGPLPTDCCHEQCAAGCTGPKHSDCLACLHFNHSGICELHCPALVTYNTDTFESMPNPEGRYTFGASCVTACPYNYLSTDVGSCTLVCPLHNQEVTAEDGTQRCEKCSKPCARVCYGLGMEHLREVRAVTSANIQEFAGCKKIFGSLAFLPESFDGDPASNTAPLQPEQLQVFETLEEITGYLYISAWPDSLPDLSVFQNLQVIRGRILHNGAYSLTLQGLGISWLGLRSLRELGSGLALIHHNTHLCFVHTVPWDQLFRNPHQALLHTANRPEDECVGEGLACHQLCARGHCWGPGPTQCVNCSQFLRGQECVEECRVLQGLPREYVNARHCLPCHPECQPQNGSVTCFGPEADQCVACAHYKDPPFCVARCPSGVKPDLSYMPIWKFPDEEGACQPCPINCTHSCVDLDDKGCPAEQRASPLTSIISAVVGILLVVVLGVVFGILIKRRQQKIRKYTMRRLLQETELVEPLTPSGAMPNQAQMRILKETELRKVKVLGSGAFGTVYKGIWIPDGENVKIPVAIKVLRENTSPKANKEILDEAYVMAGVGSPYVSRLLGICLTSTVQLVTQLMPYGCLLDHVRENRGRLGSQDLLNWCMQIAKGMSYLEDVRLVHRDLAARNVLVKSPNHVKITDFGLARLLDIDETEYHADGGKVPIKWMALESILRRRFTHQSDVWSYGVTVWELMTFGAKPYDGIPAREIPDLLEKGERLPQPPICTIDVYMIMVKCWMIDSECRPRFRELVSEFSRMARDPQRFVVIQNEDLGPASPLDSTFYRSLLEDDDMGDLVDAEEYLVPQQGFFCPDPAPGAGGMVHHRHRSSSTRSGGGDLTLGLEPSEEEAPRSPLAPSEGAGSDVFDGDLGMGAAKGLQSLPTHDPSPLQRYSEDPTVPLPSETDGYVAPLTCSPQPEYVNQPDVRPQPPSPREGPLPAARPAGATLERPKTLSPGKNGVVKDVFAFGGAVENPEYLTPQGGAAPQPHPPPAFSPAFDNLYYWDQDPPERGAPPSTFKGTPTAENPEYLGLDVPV

Row | SMILES | viability [1] [%] | Her2 level [2] | viability [3] | viability [4] | viability [5] | differential viability (reversal) ([6]; H69AR cells + 2 uM doxorubicin) | viability [6, 9] [%] | viability [6, 10] [%] | inhibition [7] | inhibition [8]
1 | NC(=O)CCS(=O)(=O)CCN1CCCCC1 | 93.5 | 86% (inactive) | 93.5% (inactive) | 102% (inactive) | 93.2% (inactive) | -0.51% (inactive) | 93.7 | 93.2 | -0.13% (inactive) | -2.95% (inactive)
2 | CNC(=O)CN(c1cc(C)ccc1OC)S(=O)(=O)c1ccc(C)cc1 | 93 | 113% (inactive) | 93% (inactive) | 108% (inactive) | 103% (inactive) | 2.79% (inactive) | 100 | 103 | -2.93% (inactive) | -7.58% (inactive)
3 | c1ccc2c(c1)[nH]c1c(N3CCC4(CC3)OCCO4)ncnc12 | 96.5 | 77% (inactive) | 96.5% (inactive) | 65.2% (inactive) | 92.2% (inactive) | 5.46% (inactive) | 86.7 | 92.2 | -3.87% (inactive) | -3.87% (inactive)
4 | CCc1nc(N)c(C#N)c(-c2ccc(OC)c(OC)c2)c1C | 98.5 | 93% (inactive) | 98.5% (inactive) | 91.4% (inactive) | 87.2% (inactive) | 9.15% (inactive) | 78.1 | 87.2 | -6.93% (inactive) | 3.33% (inactive)
5 | CCNCC(O)COCC(O)CNCC (stereo not given) | 88.5 | 86% (inactive) | 88.5% (inactive) | 88.3% (inactive) | 99.7% (inactive) | 5.55% (inactive) | 94.2 | 99.7 | -1.03% (inactive) | -0.5% (inactive)
6 | COc1ccc(C2(C(=O)N3CCCC3)CCOCC2)cc1OC | 88.5 | 126% (inactive) | 88.5% (inactive) | 82.2% (inactive) | 97.2% (inactive) | 9.43% (inactive) | 87.8 | 97.2 | 3.21% (inactive) | -11% (inactive)
7 | COc1ccc(NC(=O)CC2Oc3ccccc3NC2=O)cc1 (stereo not given) | 87.5 | 90% (inactive) | 87.5% (inactive) | 96.2% (inactive) | 97.6% (inactive) | 0.535% (inactive) | 97.1 | 97.6 | 0.27% (inactive) | -4.75% (inactive)
8 | Cc1cccn2c(=O)c3cc(C(=O)N4CCCc5ccccc54)n(C)c3nc12 | 86.5 | 80% (inactive) | 86.5% (inactive) | 97.2% (inactive) | 90.2% (inactive) | 1.01% (inactive) | 89.2 | 90.2 | -1.89% (inactive) | -5.08% (inactive)
9 | COc1ccc(C2C(C#N)=C(N)OC3=C2C(=O)CC(C)C3)c(OC)c1OC (stereo not given) | 102 | 134% (inactive) | 102% (inactive) | 101% (inactive) | 100% (inactive) | 3.42% (inactive) | 96.6 | 100 | 2.86% (inactive) | -4.83% (inactive)
10 | CCCS(=O)(=O)N1CCCC(C(=O)N2CCC(Cc3ccccc3)CC2)C1 (stereo not given) | 91.5 | 96.5% (inactive) | 91.5% (inactive) | 85.9% (inactive) | 98.7% (inactive) | 1.65% (inactive) | 97.1 | 98.7 | -1.32% (inactive) | 4.92% (inactive)
11 | COc1ccc(N(CC(=O)N2c3ccccc3CC2C)S(=O)(=O)c2c(C)noc2C)cc1 (stereo not given) | 88.5 | 88.5% (inactive) | 88.5% (inactive) | 70.3% (inactive) | 83% (inactive) | -16.9% (inactive) | 99.9 | 83 | -4.53% (inactive) | 1.97% (inactive)
12 | CN(C)CCCN1C(=O)c2oc3ccccc3c(=O)c2C1c1cccs1 (stereo not given) | 110 | 93.5% (inactive) | 110% (inactive) | 99% (inactive) | 86.1% (inactive) | 5.31% (inactive) | 80.8 | 86.1 | -1.95% (inactive) | 1.67% (inactive)
13 | O=C(CN(Cc1ccco1)C(=O)CNS(=O)(=O)c1ccc(Cl)cc1)NCc1ccc(F)cc1 | 118 | 106% (inactive) | 118% (inactive) | 83.4% (inactive) | 81.4% (inactive) | -5.12% (inactive) | 86.5 | 81.4 | -0.53% (inactive) | 1.77% (inactive)
14 | O=C(O)CCN1C(=O)c2ccccc2C1=O | 99 | 91% (inactive) | 99% (inactive) | 112% (inactive) | 97.5% (inactive) | -1.81% (inactive) | 99.4 | 97.5 | -2.24% (inactive) | 2.79% (inactive)
15 | COc1cccc(OC)c1C(=O)Nc1cccc(C(C)=O)c1 | 103 | 99% (inactive) | 103% (inactive) | 98.8% (inactive) | 98.7% (inactive) | 6.47% (inactive) | 92.2 | 98.7 | -6.27% (inactive) | 0.48% (inactive)
16 | Cc1cccc2cc(COC(=O)C(C)(C)C)c(=O)[nH]c12 | 95.5 | 91.5% (inactive) | 95.5% (inactive) | 108% (inactive) | 97.6% (inactive) | 2.58% (inactive) | 95 | 97.6 | 0.13% (inactive) | 5.17% (inactive)
17 | COc1ccccc1NC(=O)c1ccc(COc2ccccc2OC)o1 | 95.5 | 97% (inactive) | 95.5% (inactive) | 87.6% (inactive) | 97.2% (inactive) | 5.99% (inactive) | 91.3 | 97.2 | -6.27% (inactive) | 0% (inactive)
18 | CCn1c(C)c(CCC(=O)O)c(=O)n2nc(-c3ccccc3OC)cc12 | 91 | 104% (inactive) | 91% (inactive) | 100% (inactive) | 87.4% (inactive) | -1.22% (inactive) | 88.6 | 87.4 | -0.14% (inactive) | 23.6% (inactive)
19 | Cc1ccc(NC(=O)CSc2nnc(CNC(=O)c3c(F)cccc3Cl)o2)cc1 | 80 | 98% (inactive) | 80% (inactive) | 98% (inactive) | 95.7% (inactive) | -0.775% (inactive) | 96.5 | 95.7 | -0.51% (inactive) | -6.83% (inactive)
20 | COC(=O)c1ccc(NC(=O)CN2CCN(c3ccc(Cl)cc3)CC2)cc1 | 96.5 | 100% (inactive) | 96.5% (inactive) | 104% (inactive) | 96.1% (inactive) | -0.5% (inactive) | 96.6 | 96.1 | 0.13% (inactive) | 12.9% (inactive)
21 | CC(=O)NC(=O)NC1CSCC1OC(C)=O (stereo not given) | 112 | 89% (inactive) | 112% (inactive) | 106% (inactive) | 92.8% (inactive) | 5.96% (inactive) | 86.9 | 92.8 | -6.53% (inactive) | 0.48% (inactive)
22 | CCn1nccc1C(=O)Nc1cc(Cl)ccc1Cl | 102 | 97.5% (inactive) | 102% (inactive) | 89.3% (inactive) | 112% (inactive) | 24.9% (inactive) | 86.7 | 112 | -5.66% (inactive) | -2% (inactive)
23 | CCOc1ccc(S(=O)(=O)N2CCN(C(=O)c3cccn3C)CC2)cc1 | 101 | 78.5% (inactive) | 101% (inactive) | 101% (inactive) | 97.3% (inactive) | 9.79% (inactive) | 87.5 | 97.3 | -9.04% (inactive) | -2.86% (inactive)
24 | CC(=O)N(c1ccc(N(C(C)=O)S(=O)(=O)c2cccs2)cc1)S(=O)(=O)c1cccs1 | 90 | 104% (inactive) | 90% (inactive) | 85% (inactive) | 86% (inactive) | -22.3% (inactive) | 108 | 86 | -1.18% (inactive) | 1.15% (inactive)
25 | COCCn1c(SCC(=O)c2ccccc2)nc2c(c1=O)SC(C)C2 (stereo not given) | 108 | 106% (inactive) | 108% (inactive) | 98.9% (inactive) | 79.7% (inactive) | 27.6% (inactive) | 52.1 | 79.7 | -5.2% (inactive) | 3.44% (inactive)
26 | CCCCOc1ccc(-c2nnn(CC(=O)Nc3ncc(CC(=O)OCC)s3)n2)cc1 | 122 | 100% (inactive) | 122% (inactive) | 74.5% (inactive) | 84% (inactive) | -4.45% (inactive) | 88.4 | 84 | -7.11% (inactive) | -1.59% (inactive)
27 | NC(=O)COC(=O)CNC(=O)c1ccc(Cl)cc1 | 125 | 98% (inactive) | 125% (inactive) | 86.1% (inactive) | 101% (inactive) | 16.1% (inactive) | 84.7 | 101 | -2.4% (inactive) | -0.81% (inactive)
28 | CCOC(=O)c1ccc(NC(=O)COc2ccc(-n3cnnn3)cc2)cc1 | 124 | 95% (inactive) | 124% (inactive) | 96.8% (inactive) | 89% (inactive) | 1.81% (inactive) | 87.2 | 89 | -4.13% (inactive) | -1.43% (inactive)
29 | Cc1oc(C(=O)O)cc1CSCc1cc(C(=O)O)c(C)o1 | 104 | 94.5% (inactive) | 104% (inactive) | 92.9% (inactive) | 103% (inactive) | 1.31% (inactive) | 102 | 103 | -3.51% (inactive) | -1.48% (inactive)
